Screens (PubChem)
ZTA counter = blocks Epstein-Barr virus ZTA, an EBNA-1 counter-screen | ZTA-DNA binding, fluorescence polarization | actives 0.15% (n = 320,000) | inhibition, % at 11 µM; in the data active = inhibition above about 33%
Target sequence (P03206 whole entry, looked up): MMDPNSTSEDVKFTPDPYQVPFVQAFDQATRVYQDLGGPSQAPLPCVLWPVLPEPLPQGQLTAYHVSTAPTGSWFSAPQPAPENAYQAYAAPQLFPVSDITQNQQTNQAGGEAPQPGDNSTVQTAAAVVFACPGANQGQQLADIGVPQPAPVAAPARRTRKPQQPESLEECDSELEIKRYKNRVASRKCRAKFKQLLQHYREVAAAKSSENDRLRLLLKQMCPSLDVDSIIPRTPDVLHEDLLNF
core dimer inh = blocks dimerization of HCV core protein; AID 1899; TR-FRET GST/Flag-core106 dimerization, 1536-well; inhibition, % at 5 µM; actives 0.33% (n = 300,000);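 active = inhibition above the mean of all tested compounds plus 3 SD, set per screening campaign, cut at about 45% in these data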
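Assay system: GST-tagged and Flag-tagged HCV core protein residues 1-106 / Times: compound-protein-antibody incubation 4 h at 22.5 °C / Signal: time-resolved FRET, ex 340 nm, em 617 and 671 nm / Evaluation: % inhibition based on acceptor/donor emission ratio / Benchmarks: wells lacking GST-core106 and wells with excess unlabelled core106 / Repeats: singlicate, one well per compound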
NS3 helicase inh = blocks Hepatitis C virus NS3 helicase unwinding; actives 0.56% (n = 290,000); inhibition, % at 10.9 µM; NS3 helicase DNA unwinding, Cy5 molecular beacon fluorescence;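 active = inhibition above the mean of all tested compounds plus 3 SD, set per campaign, cut at about 35% in these data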;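 note: 0% = DMSO wells and 100% = thioflavine S control wells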
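Assay system – hepatitis C virus NS3 helicase domain fragment enzyme · Buffer or medium – MOPS pH 6.5, MgCl2, DTT, Tween20, BSA · Reagent – Cy5/quencher beacon DNA duplex and ATP to start · Compound – single 10.9 µM dose · Timing – 1 h at 25 °C · Technique – Cy5 beacon fluorescence read at start and 1 h · Measure – % inhibition of unwinding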
EBNA-1 inhibitor = blocks EBNA-1 binding to DNA | EBNA-1 DNA binding, fluorescence polarization | inhibition, % at 14.8 µM | actives 0.34% (n = 300,000) | AID 1950; in the data active = inhibition above about 28%
UBC9 SUMO inh = SUMOylation inhibition | P63279 | HTRF SUMOylation assay, SAE1/SAE2 + UBC9, in vitro | inhibition, % at 35 µM | actives 0.36% (n = 290,000); in the data active = inhibition above about 50%, passing the limit was not always enough
Target sequence (P63279 whole entry, looked up): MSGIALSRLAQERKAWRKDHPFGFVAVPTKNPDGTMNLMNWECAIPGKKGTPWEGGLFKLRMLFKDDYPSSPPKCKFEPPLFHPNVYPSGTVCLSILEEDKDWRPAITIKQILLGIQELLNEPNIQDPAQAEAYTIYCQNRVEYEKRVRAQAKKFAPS
NS3 helicase cf = confirmation of Hepatitis C virus NS3 helicase inhibitors | NS3 helicase DNA unwinding, Cy5 molecular beacon fluorescence | shares compounds with NS3 helicase inh | inhibition, % at 10.9 µM | actives 31% (n = 1,600);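 active = inhibition above the mean of all tested compounds plus 3 SD, cutoff set per campaign, cut at about 36% in these data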
FID counter trip = counter-screen for HCV NS3 helicase inhibitors: DNA intercalator displacement; shares compounds with NS3 helicase inh; DNA fluorescent intercalator displacement, fluorescence; inhibition, % at 7.9 µM; actives 4% (n = 1,600); in the data active = inhibition above about 37%;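 note: 0% = vehicle and 100% = reference compound; higher means more displacement of ethidium bromide from the DNA hairpin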
An asterisk follows results filed as active; / = no result given; + = active, no number; ! = not confirmed by another sample. Sampled rows, rich in hits. Any-hit rate of the full collection: about 1.4%.

SMILES	ZTA counter	core dimer inh	NS3 helicase inh	EBNA-1 inhibitor	UBC9 SUMO inh	NS3 helicase cf	FID counter trip
CCN(C(=O)CN1C(=O)S/C(=C\C=C\c2ccccc2)C1=O)C1CCS(=O)(=O)C1 (stereo not drawn)	-1	46*	-15	0	0	/	/
O=S(=O)(O)c1nc2ccccc2n1Cc1cccc2ccccc12	11	3	43*	4	8	62*	-21
COc1ccc(OCC(=O)N/N=C/C(C)=C/c2ccco2)c(Br)c1	-1	3	45*	-8	18	5	-6
COc1ccc(-c2c(C3=CCCCC3)oc3ccc(-c4ccc5c(c4)OCO5)cc23)cn1	-4	-22	/	12	/	/	/
O=C(CCN1C(=O)/C(=C/c2ccco2)SC1=S)Nc1ccc(O)cc1C(=O)O	/	/	42*	/	49	66*	13
Cc1ccccc1NC(=O)c1c(C)[nH]c(=S)c(C#N)c1-c1ccco1	2	16	49*	1	25	/	/
Nc1c(C(=O)Nc2ccc3c(c2)OCCO3)nnn1Cc1ccc(Cl)cc1	14	-2	/	12	/	/	/
Cc1cccc(OCC(=O)Nc2nnc(-c3ccco3)s2)c1	-6	4	41*	11	6	-17	2
Cc1cc(NC(=O)Cn2c(=O)n(Cc3ccccc3)c(=O)c3ccccc32)no1	-6	-4	9	9	52*	/	/
Cc1ccc(-c2csc(NC(=O)c3cccc(C)c3)c2C(=O)O)cc1	-8	11	/	7	/	/	/
CCC(C)NS(=O)(=O)c1cc2c3c(c1)CCC(=O)N3CCC2 (stereo not drawn)	-8	-5	6	4	17	/	/
Cc1ccc(-c2cc(-c3ccco3)c3c(N)c(C(=O)NN)oc3n2)cc1	-13	15	42*	1	55*	4	5
COC(=O)c1[nH]c2cc(OC)ccc2c1NC(=O)c1c(F)cccc1F	4	-1	16	-1	-1	/	/
O=C(O)C(Cc1ccccc1)Nc1ccc([N+](=O)[O-])cc1[N+](=O)[O-] (stereo not drawn)	3	21	38*	-17	0	-23	4
Cc1ccc(C(=O)N[C@H](C(=O)OCc2cc(=O)n3c(n2)sc2ccccc23)C(C)C)cc1	17	39	5	19	-13	/	/
O=C(COc1ccc2c3c(c(=O)oc2c1)CCCC3)N1C[C@H]2C[C@@H](C1)c1cccc(=O)n1C2	0	1	46*	9	15	-15	-27
CCN(CC)c1ccc(C=Nc2ccc(N(C)C)cc2)c(O)c1	+	-26	37*	+	-59	3	5
O=C1N=c2ccccc2=C1c1sc(Nc2ccc(O)cc2)nc1O	/	/	72*	/	77	27	4
Fc1ccc(C2Nc3cccc4cccc(c34)N2)cc1	-9	-2	45*	-14	-12	-30	17
CN(C)S(=O)(=O)c1cccc(NC(=S)Nc2cc(Cl)cc(Cl)c2)c1	15	9	0	12	-6	/	/
CCOC(=O)c1cc(C)sc1NC(=O)CSC1=NCCS1	6	1	-5	8	-2	/	/
COCCn1c(=S)[nH]c2ccc(N(C)C)cc2c1=O	-3	-10	39*	-12	37	-9	6
O=C(COc1ccccc1)Nc1nnc(-c2ccc(F)cc2)o1	-5	-23	60*	3	4	-20	-15
Cc1cc(N=Nc2ccccc2C(=O)O)c(C)c(C)c1O	-1	0	49*	8	-5	66*	2
Cc1ccc(NC(=O)c2cc(NC(=O)/C=C\C(=O)O)ccc2N2CCCCC2)cc1	13	22	28	-6	-9	/	/
SMILES	ZTA counter	core dimer inh	NS3 helicase inh	EBNA-1 inhibitor	UBC9 SUMO inh	NS3 helicase cf	FID counter trip
Cc1ccc(C2(C)NC(=O)N(CC(=O)NC(=O)NC(C)(C)C)C2=O)cc1 (stereo not drawn)	-3	-3	4	6	12	/	/
CCCCCc1nnc(NC(=O)Cc2ccc([N+](=O)[O-])cc2)s1	9	20	9	6	19	/	/
Cc1ccc(NC2CCCN(C(=O)c3ccc(C)c(N4CCNC4=O)c3)C2)cc1C (stereo not drawn)	-5	2	-4	-2	5	/	/
Cc1ccc(C(=O)C2=C(O)C(=O)N(Cc3ccccc3)C2c2cccnc2)o1 (stereo not drawn)	2	4	-1	4	-8	/	/
CC(Oc1ccc2c(-c3ccccc3)cc(=O)oc2c1)C(=O)NC(Cc1c[nH]c2ccc(O)cc12)C(=O)O (stereo not drawn)	14	0	41*	8	-1	39*	-9
O=c1c2ccccc2nc2n1CCC2	0	3	4	-5	73*	/	/
O=c1ccc2[n+]([O-])c3ccc(O)cc3oc-2c1	/	/	37*	/	36	-1	-40
Cc1cccc(N(C)S(=O)(=O)c2ccc3[nH]cc(C(=O)N4CCOCC4)c(=O)c3c2)c1	-4	-6	3	-6	3	/	/
Cc1cc(N)ccc1N1CCCC1	5	-1	-11	5	41	/	/
C=CCSc1nnc(NC(=O)CCN2C(=O)C3CC=CCC3C2=O)s1 (stereo not drawn)	5	/	/	/	/	/	/
O=C1CS/C(=N\N=C\c2ccco2)N1c1ccccc1	6	30	41*	-4	32	15	20
CCOc1ccccc1N1CCN(c2nc(N)c(C#N)c(CC#N)c2C#N)CC1	-7	11	36*	-4	18	-18	-10
O=C(CCn1cccc(C(F)(F)F)c1=O)Nc1cccc(C(F)(F)F)c1	-17	2	1	-18	3	/	/
Oc1ccc(/C=N/Nc2ccnc3cc(Cl)ccc23)c(O)c1O	-8	-16	40*	-2	4	7	45*
CC(=O)c1cccc(NC(=O)C2CCN(C(=O)c3cccs3)CC2)c1	-10	10	-5	-1	-17	/	/
O=C(CN1C(=O)S/C(=C\c2ccccc2)C1=O)NNC(=O)c1ccccc1O	-1	1	11	-2	/	/	/
CC(C)Oc1ccc(C(=O)Nc2nc3ccccc3[nH]2)cc1	9	7	4	12	6	/	/
C=CCn1c(SCCCC)nc(O)cc1=O	-6	-3	40*!	3	14	-4	-10
CCN(CC)c1ccc(/C=C(\C#N)C(=O)NCc2ccco2)cc1	3	-10	13	6	-12	/	/
CCN(CC)c1ccc(C2Nc3cccc4cccc(c34)N2)cc1	17	-5	-3	18	12	/	/
COc1cccc(-c2cc(C(=O)N/N=C/c3ccco3)c3ccccc3n2)c1	9	12	8	-2	20	/	/
Cc1ccc(/C=c2\sc3nc(-c4ccccc4Br)nn3c2=O)o1	20	32	33	1	24	/	/
Cc1cc2c(cc1S(=O)(=O)N1CCCCC1)OCC(=O)N2	-2	-3	15	5	-6	/	/
